Fewer inactive variants are shown than the library holds.
B1: tRNA (parent)
chain: GUUCCGUUGGCGUAAUGGUAACGCGUCUCCCUCCUAAGGAGAAGACUGCGGGUUCGAGUCCCGUACGGAACG

Variants of: B1
Assay: yeast fitness relative to wild type (ratio to wild type); higher = fitter; tRNA-Arg(CCU), competitive growth, 37 C, YPD
In short: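 Amplicons of the tRNA-Arg(CCU) gene were sequenced, 100-nucleotide paired-end, from the start population and from each end population of a pooled yeast competition. The competition, in six parallel replicates, lasted 24 hours in YPD at 37°C. Fitness relative to wild type was calculated from changes in genotype frequencies. Genotypes had to have ≥ 100 starting reads, and estimates < 0.5 were set to 0.5.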

Going from GUUCCGUUGGCGUAAUGGUAAAGCGUCUCUCUCCUAAGGAGAAGACUGCGGGUUCGAGUCCCGUACGGCACG to GUUCCGUUGGCGUAAUGGUAAAGCGUCUCCCUCCUAAGGAGAAGACAGCGGGUUCGAGUCCCGUACGGAGCG, the yeast fitness rises from ≤ 0.5 to 0.577.

First: GUUCCGUUGGCGUAAUGGUAAAGCGUCUCCCUCCUAAGGAGAAGACUAUACGUUCGAGUCCCGAACGGACCG
Second: GUUCCGUUGGCGUAAUGGUAAAGCGUCUUCCUCCUAAGGAGAAGACUGCGGGUUCGAGUCCCGUAUGGAACG
The yeast fitness of the first is higher: 0.563 for the first, ≤ 0.5 for the second.

Compared with GUUCCGUUGGCGUAAUGGUAAAGCGUCUCCCUCCUAAGGAGAAGAGUGCGGAUUCGAGUCCCGUACGGAACG, GUUCCGUUGGCGUAAUGGUAAAGCGUCCCCCUCCUAAGGAGGAGACAGCGGGUUCGAGUCCCGUACGGAACG is higher in yeast fitness: ≤ 0.5 for the first, 0.64 for the second.

First: GUUCCGUUGGCGUAAUGGUAAAGCGUCUCCCUUCUAAGGAGAAGACUGCGGGUUCGAGUCCCGUACGGAACG
Second: GUUCCGUUGGCGUAAUGGUAAAGCGUCUUCCUCCUAAGGAGAAGACUGCGGGUUCGAGUCCCGUACGGAACG
The yeast fitness of the first is lower: 0.604 for the first, 0.621 for the second.

First: GUUCCGUUGGCGUAAUGGUAAAGCGUCUACCUCCUAAGGAGAAGACUGCGGGUUCGAGUCCCGUACGGAACG
Second: GUUCCGUUGGCGUAAUGGUAAAGCGUUUCCCUCCUAAGGAGAAGACUGCGGGUUCACGUCCCGUACGGAACG
The yeast fitness of the first is higher: 0.636 for the first, ≤ 0.5 for the second.

Compared with GUUCCGUUGGCGUAAUGGUAAACCGUCUCCCUCCUAAGGAGAAGACUGGGGGUUCGAGUUCCGUACGGAACG, GUUCCGUUGGCGUAAUGGUAAAGCGUCUCCCUCCUAAGGAGAAGACUACGAGUUCGAGUCCCGUACGGAACG is higher in yeast fitness: ≤ 0.5 for the first, 0.582 for the second.

Going from GUUCCGUUGGCGUAAUGGUAAAGCGUCUCCCUCCAAAGGAGAAGACUGCGGGUUCGAGUCCCGUACGGAACG to GUUCCGUUGGCGUAAUGGUAAAGCGUCUCCCAUCUAAGAAGACGACUGCGGGUUCGAGUCCCGUACGGCACG, the yeast fitness falls from 0.603 to ≤ 0.5.

First: GUUCCGUUGGCGUAAUGGUAAAGCGUCUCCCUCCUAAGGAGAAGACUGCGCGUUCGUGUCCCGUACGGAACG
Second: GUUCCGUUGGCGUAAUGGUAAAGCGUCUCCCUCCUAAGGAGAAGACUCCGAGUUAGAGUCCCGUAAGGAACG
The yeast fitness of the first is higher: 0.624 for the first, ≤ 0.5 for the second.

Compared with GUUCCGUUGGCGUAAUGGUAAAGCAUCUCCCUCCUAAGGAGAAAACUGCGGGUUCGAGUCCCGUACGGAACG, GUUCCGUUGGCGUAAUGGUAAAGCGUCUCCCUCCUAAGGAGAAGAUUGCGGGUUCGAGUCCCGUACGGAACG is higher in yeast fitness: 0.65 for the first, 1.1 for the second.

Compared with GUUCCGUUGGCGUAAUGGUAAACCGUUUCCCUCCUAAGGAGAAGACUGCGGGUUCGAGUCCCGUACGGAACG, GUUCCGUUGGCGUAAUGGUAAAGCGUCUCUGUCCUAAGGAGAAGACUGCGGGUUCGAGUCCCGUACGGAACG is higher in yeast fitness: ≤ 0.5 for the first, 0.551 for the second.

Compared with GUUCCGUUGGCGUAAUGGUAAAGCGUCUCGCUCGUAAGGAGAAGACUGCGGGUUCGAGUCCCGUACGGAACG, GUUCCGUUGGCGUAAUGGUAAAGCGUCUCCCUCCUAAGGAGAAGACUGCGGGUUCGAGUCCCAUACGGAACG is higher in yeast fitness: ≤ 0.5 for the first, 0.983 for the second.

GUUCCGUUGGCGUAAUGGUAAAGCGUCUCCCUCCUAAGGAGAAGACUGAGGGUUCGAGUCUCGUACGGAACG and GUUCCGUUGGCGUAAUGGUAAAACGUCUCCCUUGUAAGGAGAAGACUGCGGGUUCGAGUGCCGUACAGAACG cannot be ordered by yeast fitness: ≤ 0.5 for the first, ≤ 0.5 for the second.

Going from GUUCCGUUGGCGUAAUGGUAAAGCGUCUACCUCCUAAGGAGAUGACUGCGGGUUCGAGUCCCGUACGGAACG to GUUCCGUUGGCGUAAUGGUAAACCGUCUCCCUCCUAAGGAGAAGACUGCGGGUUCGAGUCCCGUACGGAACG, the yeast fitness rises from ≤ 0.5 to 0.535.

First: GUUCCGUUGGCGUAAUGGUAAAGCGUCUCCCUCCUAAGGAGAAGACUGGGGGUUCGAGUCCCGUACAGAACG
Second: GUUCCGUUGGCGUAAUGGUAAAGCGUCUCCCUCCUAAGGAGAAGAAUGCGGGUUCGAGUCCCGUUCGGAACG
The yeast fitness of the first is lower: ≤ 0.5 for the first, 0.687 for the second.

Going from GUUCCGUUGGCGUAAUGGUAAAGCGUCUCCCUCCUAAGGAGAAGACUGCGGGUUCGAGUCGCGUACGGAACG to GUUCCGUUGGCGUAAUGGUAAAGCAUCUCCCUCCUAAGGAGAAGACUGCGGGUUCGAGUCCCGUACGGAACG, the yeast fitness rises from 0.594 to 0.992.

GUUCCGUUGGCGUAAUGGUAAAGCGUCUGCCUUCUAAGGAGAAGACUGCGGGUUCGAGUCCCGUACGGACCG and GUUCCGUUGGCGUAAUGGUAAAGCGUCUCCCUCGUGAGGAGAAGACUCCGGGUUCGAGUCCCGUACGGAACG cannot be ordered by yeast fitness: ≤ 0.5 for the first, ≤ 0.5 for the second.

First: GUUCCGUUGGCGUAAUGGUAAAGCGUCUCCUUCCUAAGGAGAAGACUGCGGGUUCGAGUCCCGUACGGAACG
Second: GUUCCGUUGGCGUAAUGGUAAAGCGUCUCCGUCCUAAGGAGAAGACUGCGGGUUCGAGUCCCGUACGGAACG
The yeast fitness of the first is higher: 1.07 for the first, 0.749 for the second.

Going from GUUCCGUUGGCGUAAUGGUAAAGCGUCUGCCUCCUAAGGAGAAAACUGCGGGUUCGAGUCCCGGACGGAACG to GUUCCGUUGGCGUAAUGGUAAAGCGUCUCCGUCCUAGCGAGAGGACUGCGGGUUCGACUCCCGUACGGAACG, the yeast fitness rises from ≤ 0.5 to 0.532.

Going from GUUCCGUUGGCGUAAUGGUAAAGCGUCUCCCUCCUAAGGAGAAGACUGCGGGUUCGAGUCCCGUAGGGAACG to GUUCCGUUGGCGUAAUGGUAAAACGUCUCCCUCCUAGGGAGAAGACUGCGGGUGCGAGUCCCGUACGGAACG, the yeast fitness falls from 0.714 to ≤ 0.5.

Compared with GUUCCGUUGGCGUAAUGGUAAAGCGUCGCCCUCCUAAGGAGAAGACUGCGGGUUCGACUCCCGUACGGAACG, GUUCCGUUGGCGUAAUGGUAAAGCGCCUCCCUCCUAAGGAGAAGACCGCGGGUUCGAGUCCCGUACGGAACG is higher in yeast fitness: ≤ 0.5 for the first, 0.541 for the second.

Going from GUUCCGUUGGCGUAAUGGUAAAGCGUCUCCCUCCUAAGGAGAAGACUGCCGGUUCGAGUCCCGUACGGAGCG to GUUCCGUUGGCGUAAUGGUAAAGCGUCUCCCUCCUAAGGAGAAGACUGCGGGUUCGAGUCCCGUACUGAACG, the yeast fitness rises from ≤ 0.5 to 0.774.

Compared with GUUCCGUUGGCGUAAUGGUAAAGCGUCUCCCUCCUAAGGAGAAGACUGCCGGUUCGAGUCCCGUACGGAACG, GUUCCGUUGGCGUAAUGGUAAAGCGUCUCCCUCCUAAGGAGAAGACUGCGCGUUCGAGUCCCGUACGGUACG is higher in yeast fitness: 0.627 for the first, 0.74 for the second.

First: GUUCCGUUGGCGUAAUGGUAAAGCGUCUCCCUCCUAAGGAGAAGACUACGGGUUCGAGUCCCGUACGGAACG
Second: GUUCCGUUGGCGUAAUGGUAAAGCGUCGCCGUCCUAAGGAGUAGACUGCGGGUUCGAGUCUCGUACGGAACG
The yeast fitness of the first is higher: 0.826 for the first, ≤ 0.5 for the second.

GUUCCGUUGGCGUAAUGGUAAAGCGUCUCCCUCCUAAGGAGAAGACUGCGCGUUCGAGUCCCGUAUGGAACG and GUUCCGUUGGCGUAAUGGUAAACCGUCUCCCUCCUAAGGAGAAGACUGGGGGUUCGAGUCCCGUACGGAACG cannot be ordered by yeast fitness: ≤ 0.5 for the first, ≤ 0.5 for the second.

First: GUUCCGUUGGCGUAAUGGUAAAGCGUCUCCCUCCUAAGGAGAAGACAGCGGGUUCGAGUCCCGUACGGAACG
Second: GUUCCGUUGGCGUAAUGGUAAAGCGUCUCCAUCCUAAGGAGAAGACUGCGGGCUCGCGUCCCGUACGGAACG
The yeast fitness of the first is higher: 0.629 for the first, ≤ 0.5 for the second.

Going from GUUCCGUUGGCGUAAUGGUAAAGCGUCGCCCUCCUAAGGAGAAGACUGCGGGUUCGAGUCCCGUACUGAACG to GUUCCGUUGGCGUAAUGGUAAAGCGUCUCCCUCCUAAGGAGAAGACUGCGGGUUCGAGUCCAGUACGGAACG, the yeast fitness rises from ≤ 0.5 to 0.785.

First: GUUCCGUUGGCGUAAUGGUAAAGCAUCUCCCUCCUAAGGAGAAGACUGCGGGUUCGAGUCCCGUUCGGAACG
Second: GUUCCGUUGGCGUAAUGGUAAAGCGUCUCCCUUCUAAGGAGAAGACUGCGGGUGCGAGUCCCGUACGGAACG
The yeast fitness of the first is higher: 0.684 for the first, ≤ 0.5 for the second.

Going from GUUCCGUUGGCGUAAUGGUAAAGCGUCUCCCUCCUAAGGAGAAGACUGCGCGUUCGAGUCCCGUACGCAACG to GUUCCGUUGGCGUAAUGGUAAAGCGUCUCCCCCCUAAGGAGAAGACUGCGGGUUCGAGUCCCGUACGGAACG, the yeast fitness rises from ≤ 0.5 to 0.869.

First: GUUCCGUUGGCGUAAUGGUAAAGCGUCUCCCUCCUAAGGAGAAGACUGCGGGUUCGAAUCCCGUACGGAACG
Second: GUUCCGUUGGCGUAAUGGUAAAGCGUCUCCCUACUAAGCAGAAGACUGCGGGUUCGAGUCCCGUACGGAACG
The yeast fitness of the first is higher: 0.866 for the first, ≤ 0.5 for the second.

Going from GUUCCGUUGGCGUAAUGGUAAAGCGUCUCCCUCCUAAGGAGAAGACUGCGGGUUCGAGUGCCGUACGGAACG to GUUCCGUUGGCGUAAUGGUAAAGCGUCUCCCUCCUAAGGAGAAGACUGCGGGUUCGAGUUCCGUACGGAACG, the yeast fitness rises from 0.57 to 0.682.

Compared with GUUCCGUUGGCGUAAUGGUAAAGCGUCUCCUUCCUAAGGAGAUGACUGCGGGUUCGAGUCCCGUACGGAACG, GUUCCGUUGGCGUAAUGGUAAACCGUCUCCCUCCUAAGGAGGAGACUGCGGGUUCGAGUCCCGUACGGAACG is lower in yeast fitness: 0.623 for the first, ≤ 0.5 for the second.

First: GUUCCGUUGGCGUAAUGGUAAAGCGUCUCACUCCUAAGGAGAAGACUGCGGGUUCGAGUCCCGUACGGAACG
Second: GUUCCGUUGGCGUAAUGGUAAAGCGUCUCCCUCCUAAGGAGAAGACUGCGGGUUUGAGUCCCGUACGGAACG
The yeast fitness of the first is lower: 0.686 for the first, 0.918 for the second.

Going from GUUCCGUUGGCGUAAUGGUAAAGCGUCUCCCUCCUAAGGAGAAGACUGCGGGUUGGAGUCCCGUACGGAACG to GUUCCGUUGGCGUAAUGGUAAACCGUCUCCCUCCUCAGGAGAAGACUGCGGGUUCGAGUGCCGUCCGGAACG, the yeast fitness falls from 0.63 to ≤ 0.5.

GUUCCGUUGGCGUAAUGGUAAAACGUCUCCCUCCUAGGGAGAAGACUGCGGGUUCGAGUCCCGUACGGUACG and GUUCCGUUGGCGUAAUGGUAAAGCGUCUCUCUCCCAAGGAGAAGACUGCGGGUUCGAGUCCCGUACGGAACG cannot be ordered by yeast fitness: ≤ 0.5 for the first, ≤ 0.5 for the second.

GUUCCGUUGGCGUAAUGGUAAAGCGUCUUCCUCCUAAGGAGAAGACUGCGGGUUCGAGUACCGUAUGGAACG and GUUCCGUUGGCGUAAUGGUAAAGCGUCUCCCUCCUAAGGAGAAGACUGCGGGUUAGUGUCCCGUACGGAACG cannot be ordered by yeast fitness: ≤ 0.5 for the first, ≤ 0.5 for the second.

Going from GUUCCGUUGGCGUAAUGGUAAAGCGUCUACCUCCUAAGGAGAAGACUGCGGGUGCGAGUCCCGUACGGAACG to GUUCCGUUGGCGUAAUGGUAAAGCGUCUACCUCCUAAGGAGAACACUGCGGGUUCGAGUCCCGUACGGAACG, the yeast fitness rises from ≤ 0.5 to 0.605.

GUUCCGUUGGCGUAAUGGUAAAGCGUCUCCGUCCUAAGGAGAAGACUGCGGGUUCGAGUCCCGUACGAAACG and GUUCCGUUGGCGUAAUGGUAAAGCGUCUCUCUCCUAAGGAGCAGACUGCGGGUUCGUGUCCCGUACAGAUCG cannot be ordered by yeast fitness: ≤ 0.5 for the first, ≤ 0.5 for the second.

Variant GUUCCGUUGGCGUAAUGGUAAAGCGUCUCCCUCCUAAGGAGAAGACUGCGGGUUCGAGUAGCGUACGGAACG has a yeast fitness of 0.565.
